Laboratory results reported in ChEMBL document CHEMBL4689842, “EUbOPEN Chemogenomics Library wave 1” (2021).

Test system: U2OS
Assay: Multiplex assay against U2OS
Assay type: toxicity, cell-based
Conditions: human
In short: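 Per cents of healthy-nucleus cells form the tubulin, mitochondrial-mass and membrane-permeability phenotype values. Live cells were stained at seeding with Hoechst33342, BioTracker Green Microtubule Cytoskeleton Dye, MitoTracker Red and Annexin V Alexa Fluor 680. After compound addition they were imaged on a CQ1 microscope at 37°C and 5% CO2, and CellPathfinder machine-learning gating split them into Hoechst high-intensity objects or normal cells, normal cells into healthy, pyknosed or fragmented nuclei, and pyknosed cells into mitotic or apoptotic.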

[1] = 12 h, 1 µM, compound concentration 1 uM, replicate 1
[2] = 12 h, 1 µM, compound concentration 1 uM, replicate 2
[3] = 12 h, 10 µM, compound concentration 10 uM, replicate 1
[4] = 12 h, 10 µM, compound concentration 10 uM, replicate 2
[5] = 24 h, 1 µM, compound concentration 1 uM, replicate 1
[6] = 24 h, 1 µM, compound concentration 1 uM, replicate 2
[7] = 24 h, 10 µM, compound concentration 10 uM, replicate 1
[8] = 24 h, 10 µM, compound concentration 10 uM, replicate 2

Question: Which “Population Apoptotic (%)” value [1] does the source give for `CCN1CCN(c2ccc(Nc3cc(N(C)C(=O)Nc4c(Cl)c(OC)cc(OC)c4Cl)ncn3)cc2)CC1` [INFIGRATINIB] here?
Answer: 33%

Question: And the “Population Fragmented Nuclei (%)” value [1]?
Answer: 15%

Question: And the “Population Healthy Nuclei (%)” value [1]?
Answer: 60%

Question: What about the “Population Hoechst High Intensity Objects (%)” value [1] of the same compound?
Answer: 4%

Question: And the “Population Membrane Permeable-Phenotype (%)” value [1]?
Answer: 20%

Question: And the “Population Mitochondria Different-Phenotype (%)” value [1]?
Answer: 38%

Question: What about the “Population Mitotic Cells (%)” value [1] of the same compound?
Answer: 66%

Question: What about the “Population Normal (%)” value [1] of the same compound?
Answer: 95%

Question: And the “Population Pyknosed Nuclei (%)” value [1]?
Answer: 24%

Question: What about the “Population Tubulin-Different-Phenotype (%)” value [1] of the same compound?
Answer: 71%

Question: And the “Total Cell Count” value [1]?
Answer: 142

Question: What about the “Population Apoptotic (%)” value [2] of the same compound?
Answer: 40%

Question: And the “Population Fragmented Nuclei (%)” value [2]?
Answer: 26%

Question: What about the “Population Healthy Nuclei (%)” value [2] of the same compound?
Answer: 51%

Question: And the “Population Hoechst High Intensity Objects (%)” value [2]?
Answer: 10%

Question: And the “Population Membrane Permeable-Phenotype (%)” value [2]?
Answer: 21%

Question: And the “Population Mitochondria Different-Phenotype (%)” value [2]?
Answer: 55%

Question: What about the “Population Mitotic Cells (%)” value [2] of the same compound?
Answer: 59%

Question: What about the “Population Normal (%)” value [2] of the same compound?
Answer: 89%

Question: What about the “Population Pyknosed Nuclei (%)” value [2] of the same compound?
Answer: 21%

Question: What about the “Population Tubulin-Different-Phenotype (%)” value [2] of the same compound?
Answer: 55%

Question: What about the “Total Cell Count” value [2] of the same compound?
Answer: 127

Question: And the “Population Apoptotic (%)” value [3]?
Answer: 50%

Question: What about the “Population Fragmented Nuclei (%)” value [3] of the same compound?
Answer: 4%

Question: What about the “Population Healthy Nuclei (%)” value [3] of the same compound?
Answer: 87%

Question: And the “Population Hoechst High Intensity Objects (%)” value [3]?
Answer: 6%

Question: What about the “Population Membrane Permeable-Phenotype (%)” value [3] of the same compound?
Answer: 11%

Question: And the “Population Mitochondria Different-Phenotype (%)” value [3]?
Answer: 17%

Question: What about the “Population Mitotic Cells (%)” value [3] of the same compound?
Answer: 50%

Question: And the “Population Normal (%)” value [3]?
Answer: 93%

Question: What about the “Population Pyknosed Nuclei (%)” value [3] of the same compound?
Answer: 7%

Question: What about the “Population Tubulin-Different-Phenotype (%)” value [3] of the same compound?
Answer: 18%

Question: What about the “Total Cell Count” value [3] of the same compound?
Answer: 198

Question: What about the “Population Apoptotic (%)” value [4] of the same compound?
Answer: 16%

Question: What about the “Population Fragmented Nuclei (%)” value [4] of the same compound?
Answer: 7%

Question: What about the “Population Hoechst High Intensity Objects (%)” value [4] of the same compound?
Answer: 13%

Question: What about the “Population Mitochondria Different-Phenotype (%)” value [4] of the same compound?
Answer: 18%

Question: What about the “Population Mitotic Cells (%)” value [4] of the same compound?
Answer: 83%

Question: And the “Population Normal (%)” value [4]?
Answer: 86%

Question: And the “Population Pyknosed Nuclei (%)” value [4]?
Answer: 5%

Question: And the “Population Tubulin-Different-Phenotype (%)” value [4]?
Answer: 13%

Question: And the “Total Cell Count” value [4]?
Answer: 86

Question: And the “Population Apoptotic (%)” value [5]?
Answer: 49%

Question: And the “Population Fragmented Nuclei (%)” value [5]?
Answer: 16%

Question: And the “Population Healthy Nuclei (%)” value [5]?
Answer: 44%

Question: And the “Population Hoechst High Intensity Objects (%)” value [5]?
Answer: 8%

Question: And the “Population Membrane Permeable-Phenotype (%)” value [5]?
Answer: 30%

Question: What about the “Population Mitochondria Different-Phenotype (%)” value [5] of the same compound?
Answer: 63%

Question: And the “Population Mitotic Cells (%)” value [5]?
Answer: 50%

Question: And the “Population Normal (%)” value [5]?
Answer: 91%

Question: What about the “Population Pyknosed Nuclei (%)” value [5] of the same compound?
Answer: 38%

Question: And the “Population Tubulin-Different-Phenotype (%)” value [5]?
Answer: 81%

Question: What about the “Total Cell Count” value [5] of the same compound?
Answer: 192

Question: And the “Population Apoptotic (%)” value [6]?
Answer: 70%

Question: What about the “Population Fragmented Nuclei (%)” value [6] of the same compound?
Answer: 30%

Question: And the “Population Healthy Nuclei (%)” value [6]?
Answer: 39%

Question: What about the “Population Hoechst High Intensity Objects (%)” value [6] of the same compound?
Answer: 14%

Question: What about the “Population Membrane Permeable-Phenotype (%)” value [6] of the same compound?
Answer: 19%

Question: What about the “Population Mitochondria Different-Phenotype (%)” value [6] of the same compound?
Answer: 78%

Question: And the “Population Mitotic Cells (%)” value [6]?
Answer: 29%

Question: What about the “Population Normal (%)” value [6] of the same compound?
Answer: 85%

Question: What about the “Population Pyknosed Nuclei (%)” value [6] of the same compound?
Answer: 30%

Question: What about the “Population Tubulin-Different-Phenotype (%)” value [6] of the same compound?
Answer: 70%

Question: And the “Total Cell Count” value [6]?
Answer: 151

Question: And the “Population Apoptotic (%)” value [7]?
Answer: 14%

Question: And the “Population Fragmented Nuclei (%)” value [7]?
Answer: 5%

Question: What about the “Population Healthy Nuclei (%)” value [7] of the same compound?
Answer: 87%

Question: What about the “Population Hoechst High Intensity Objects (%)” value [7] of the same compound?
Answer: 2%

Question: And the “Population Membrane Permeable-Phenotype (%)” value [7]?
Answer: 15%

Question: What about the “Population Mitochondria Different-Phenotype (%)” value [7] of the same compound?
Answer: 14%

Question: And the “Population Mitotic Cells (%)” value [7]?
Answer: 85%

Question: What about the “Population Normal (%)” value [7] of the same compound?
Answer: 97%

Question: What about the “Population Pyknosed Nuclei (%)” value [7] of the same compound?
Answer: 7%

Question: And the “Population Tubulin-Different-Phenotype (%)” value [7]?
Answer: 23%

Question: What about the “Total Cell Count” value [7] of the same compound?
Answer: 199

Question: What about the “Population Apoptotic (%)” value [8] of the same compound?
Answer: 27%

Question: What about the “Population Fragmented Nuclei (%)” value [8] of the same compound?
Answer: 10%

Question: What about the “Population Healthy Nuclei (%)” value [8] of the same compound?
Answer: 81%

Question: What about the “Population Hoechst High Intensity Objects (%)” value [8] of the same compound?
Answer: 9%

Question: And the “Population Membrane Permeable-Phenotype (%)” value [8]?
Answer: 17%

Question: And the “Population Mitochondria Different-Phenotype (%)” value [8]?
Answer: 20%

Question: What about the “Population Mitotic Cells (%)” value [8] of the same compound?
Answer: 72%

Question: And the “Population Normal (%)” value [8]?
Answer: 90%

Question: And the “Population Pyknosed Nuclei (%)” value [8]?
Answer: 8%

Question: What about the “Population Tubulin-Different-Phenotype (%)” value [8] of the same compound?
Answer: 11%

Question: What about the “Total Cell Count” value [8] of the same compound?
Answer: 81
